The fraction unbound is free concentration divided by total concentration. A lower fraction unbound goes with little free substance.

5 compounds from ChEMBL document CHEMBL1781963, “Discovery of novel hepatoselective HMG-CoA reductase inhibitors for treating hypercholesterolemia: a bench-to-bedside case study on tissue selective drug distribution” (Bioorg Med Chem Lett, 2011) can be followed below.

Data set [1] has as its target T1, OATP1B3 (Homo sapiens, UniProt Q9NPD5).
T1 sequence (Q9NPD5 whole entry): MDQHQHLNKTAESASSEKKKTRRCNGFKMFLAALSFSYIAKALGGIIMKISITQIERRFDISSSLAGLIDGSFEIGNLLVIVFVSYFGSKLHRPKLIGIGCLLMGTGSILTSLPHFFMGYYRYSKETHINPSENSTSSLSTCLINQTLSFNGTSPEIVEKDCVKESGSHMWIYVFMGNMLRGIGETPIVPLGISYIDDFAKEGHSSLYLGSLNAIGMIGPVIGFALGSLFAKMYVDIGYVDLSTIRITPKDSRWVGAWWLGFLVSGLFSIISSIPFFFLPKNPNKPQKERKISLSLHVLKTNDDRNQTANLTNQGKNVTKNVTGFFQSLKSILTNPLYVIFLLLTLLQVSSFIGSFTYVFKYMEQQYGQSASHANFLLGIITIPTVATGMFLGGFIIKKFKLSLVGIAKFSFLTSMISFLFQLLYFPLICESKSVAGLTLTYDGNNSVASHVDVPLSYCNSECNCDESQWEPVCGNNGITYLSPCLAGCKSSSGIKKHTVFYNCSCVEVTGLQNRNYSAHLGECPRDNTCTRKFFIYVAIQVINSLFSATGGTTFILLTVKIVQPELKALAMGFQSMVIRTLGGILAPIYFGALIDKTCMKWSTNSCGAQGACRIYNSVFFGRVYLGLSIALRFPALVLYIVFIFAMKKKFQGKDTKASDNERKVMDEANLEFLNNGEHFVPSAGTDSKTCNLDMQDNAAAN
In words: Drug uptake by human hepatic OATP1B3 transporter expressed in HEK293 cells at 1 uM relative to wild-type HEK293 cells. In kind it is ADME, cell-based. Conditions: HEK293 cells expressing human OATP1B3, read-out: FC. The method in brief:
(§1)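 Individual hepatic OATP transporters were over-expressed in CHO or HEK293 cells: rat rOatp1a1, rOatp1a4 and rOatp1b2, and human hOATP1B1, hOATP1B3 and hOATP2B1. Substrate uptake is expressed as fold difference relative to the wild-type parental line. Rosuvastatin/pravastatin served as positive control and midazolam as negative control in each assay.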

In the next data set the target is T2, OATP1A1 (Rattus norvegicus, UniProt P46720).
T2 sequence (P46720 whole entry): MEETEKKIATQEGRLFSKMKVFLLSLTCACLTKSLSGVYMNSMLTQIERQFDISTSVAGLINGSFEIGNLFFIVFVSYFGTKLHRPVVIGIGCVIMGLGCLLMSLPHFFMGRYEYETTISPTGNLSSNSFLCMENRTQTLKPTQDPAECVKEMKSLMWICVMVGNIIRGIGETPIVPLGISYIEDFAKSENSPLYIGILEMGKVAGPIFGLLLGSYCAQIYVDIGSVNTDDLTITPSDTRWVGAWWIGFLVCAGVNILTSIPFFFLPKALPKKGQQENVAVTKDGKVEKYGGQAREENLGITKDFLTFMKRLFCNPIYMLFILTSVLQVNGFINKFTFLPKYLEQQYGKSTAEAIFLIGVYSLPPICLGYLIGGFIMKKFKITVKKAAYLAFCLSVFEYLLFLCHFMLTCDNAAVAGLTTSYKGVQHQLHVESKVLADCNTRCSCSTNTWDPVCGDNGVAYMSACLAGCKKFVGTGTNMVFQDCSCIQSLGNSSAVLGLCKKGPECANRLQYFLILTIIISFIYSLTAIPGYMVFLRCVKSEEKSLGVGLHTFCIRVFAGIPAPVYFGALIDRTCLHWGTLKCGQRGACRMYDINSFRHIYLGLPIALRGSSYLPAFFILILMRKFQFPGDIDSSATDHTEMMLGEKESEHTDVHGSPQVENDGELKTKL
In words: Drug uptake by rat hepatic OATP1A1 transporters expressed in CHO cells at 1 uM relative to wild type CHO cells. The data set is classed as ADME, cell-based. Conditions: CHO cells expressing rat OATP1A1, read-out: FC. A digest of the protocol:
as §1

Data set [2] addresses T1, OATP1B3. Briefly: Drug uptake by human hepatic OATP1B3 transporter expressed in HEK293 cells at 10 uM relative to wild-type HEK293 cells. The data set is classed as ADME, cell-based. The settings on record: HEK293 cells expressing OATP1B3, read-out: FC. A digest of the protocol: as §1
In data set [3] the target is T3, OATP2B1 (Homo sapiens, UniProt O94956).
T3 sequence (O94956 whole entry): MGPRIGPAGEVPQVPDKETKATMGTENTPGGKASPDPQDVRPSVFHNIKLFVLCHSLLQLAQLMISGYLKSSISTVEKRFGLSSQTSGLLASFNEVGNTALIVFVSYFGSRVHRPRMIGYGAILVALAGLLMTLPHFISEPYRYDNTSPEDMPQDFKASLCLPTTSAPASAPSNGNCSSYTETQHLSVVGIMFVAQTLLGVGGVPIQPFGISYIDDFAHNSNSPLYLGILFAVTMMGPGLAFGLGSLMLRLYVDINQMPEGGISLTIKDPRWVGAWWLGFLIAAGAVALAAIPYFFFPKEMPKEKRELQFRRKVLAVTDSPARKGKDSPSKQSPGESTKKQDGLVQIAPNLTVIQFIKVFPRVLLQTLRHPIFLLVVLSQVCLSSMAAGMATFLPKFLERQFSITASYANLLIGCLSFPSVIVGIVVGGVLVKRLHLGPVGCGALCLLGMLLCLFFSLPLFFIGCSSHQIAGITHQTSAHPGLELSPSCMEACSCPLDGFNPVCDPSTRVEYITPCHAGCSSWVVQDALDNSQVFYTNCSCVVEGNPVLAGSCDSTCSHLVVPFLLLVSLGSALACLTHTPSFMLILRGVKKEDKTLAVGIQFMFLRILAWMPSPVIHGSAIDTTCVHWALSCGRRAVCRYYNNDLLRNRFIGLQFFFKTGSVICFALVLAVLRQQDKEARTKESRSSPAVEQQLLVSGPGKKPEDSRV
Briefly: Drug uptake by human hepatic OATP2B1 transporter expressed in HEK293 cells at 10 uM relative to wild-type HEK293 cells. The data set is classed as ADME, cell-based. The settings on record: HEK293 cells expressing OATP2B1, read-out: FC. The method in brief: as §1

The test system of another data set is L6. In words: Selectivity ratio of IC50 for cholesterol synthesis in rat L6 cells to IC50 for cholesterol synthesis in rat hepatocytes.
The test system of another data set is Hepatocyte. Briefly: Drug uptake in sandwich-cultured human hepatocytes assessed per mg of protein at 1 uM in presence of rifamycin SV. In kind it is ADME, cell-based. A digest of the protocol: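 Rat or human hepatocytes were cultured in sandwich configuration with a Matrigel overlay and compound uptake was measured. Active uptake was assessed by inhibition with the pan-OATP inhibitor rifamycin SV. Rosuvastatin/pravastatin served as positive control and midazolam as negative control.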

The nature of data set [4]: Fraction unbound in rat liver at 1 uM. In kind it is ADME, tissue-based. The method in brief: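 Unbound fraction in rat liver tissue, measured at 1 μM drug.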
Data set [5] can be described thus: Ratio of fAUC (0 to 24 hrs) in liver to plasma in Sprague-Dawley rat at 10 mg/kg, po. In kind it is ADME, organism-based. More on the design: dose 10 mg/kg, route oral. Conditions: liver and plasma. A digest of the protocol: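 Sprague-Dawley rats given a single oral dose (10 or 25 mg/kg). Free drug measured in liver and plasma at 0, 0.5, 1, 2, 3, 4, 7 and 24 h, n = 3/time point.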

For data set [6], the target named is T3, OATP2B1. In words: Drug uptake by human hepatic OATP2B1 transporter expressed in HEK293 cells at 1 uM relative to wild-type HEK293 cells. Conditions: HEK293 cells expressing human OATP2B1, read-out: FC. In kind it is ADME, cell-based. The method in brief:
as §1

`CC[C@H](C)C(=O)O[C@H]1C[C@H](O)C=C2C=C[C@H](C)[C@H](CC[C@@H](O)C[C@@H](O)CC(=O)O)[C@H]21` [PRAVASTATIN]: the uptake ratio at 1 µM at OATP1B3 [1] came out at 13; at OATP1A1, 2.4. Besides, on OATP1B3 [2], the uptake ratio at 10 µM is 32.8.
Take `O=C([O-])C[C@H](O)C[C@H](O)CCn1c(-c2ccc(F)cc2)nc(C(=O)NCc2cccc(F)c2)c1C1CC1.[Na+]`: the uptake ratio at 10 µM came to 6.8 on OATP2B1 [3] and 36.4 on OATP1B3 [2]. For the same compound, the “Ratio IC50” value with L6 is listed as 4440. The uptake ratio at 1 µM at OATP1B3 [1] was 34.5; at OATP1A1, 5.8; at OATP2B1 [6], 7.1. In addition, the Drug uptake with Hepatocyte is on record as 97%. Further, in data set [4], the fraction unbound at 1 µM worked out at 0.23. The Kp uu in [5] worked out at 41.
Turning to `Cc1ccc(CNC(=O)c2nn(-c3ccc(F)cc3)c(CC[C@@H](O)C[C@@H](O)CC(=O)O)c2C(C)C)cc1`, the uptake ratio at 10 µM was found to be 1.4 on OATP2B1 [3] and 5 on OATP1B3 [2]. Besides, in the data set with L6, the “Ratio IC50” value is 810. Further, the uptake ratio at 1 µM is 11.1 at OATP1B3 [1], 3.6 at OATP1A1 and 2.1 on OATP2B1 [6]. Moreover, the Drug uptake in the data set on Hepatocyte stood at 78%. In data set [4], this compound registered a fraction unbound at 1 µM of 0.052.
As for `CC(C)c1nc(N(C)S(C)(=O)=O)nc(-c2ccc(F)cc2)c1/C=C/[C@@H](O)C[C@@H](O)CC(=O)O` [ROSUVASTATIN], the uptake ratio at 10 µM on OATP2B1 [3] came to 6.6; at OATP1B3 [2], 11.1. The “Ratio IC50” value in the data set on L6 was 830. Further, the uptake ratio at 1 µM at OATP1B3 [1] came to 3.7; at OATP1A1 it was 8.2; at OATP2B1 [6], 5.5. In addition, in the data set on Hepatocyte, the Drug uptake was 85%. In addition, the fraction unbound at 1 µM in data set [4] is 0.17. For the same compound, the Kp uu in data set [5] was determined as 30.
As to `Cc1ncc2n1-c1ccc(Cl)cc1C(c1ccccc1F)=NC2` [MIDAZOLAM], the uptake ratio at 10 µM at OATP2B1 [3] was 0.7; on OATP1B3 [2], 1.1. Moreover, the uptake ratio at 1 µM on OATP1B3 [1] worked out at 0.9; at OATP1A1, 1.6; at OATP2B1 [6], 0.8.
